# Results: ChEMBL document CHEMBL4706506 (Eur J Med Chem, 2020)
# Active and inactive are the calls of the source. The rule behind the calls is not given here.
# How the values were obtained:
# [1] = tested on: B16-F0; assay: Induction of microtubule destabilization in mouse B16-F0 cells assessed as short and wrapped structure at 40 nM measured after 6 hrs by DAPI staining based immunofluorescent assay relative to control; type: cell-based
# Method in brief: (§1)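 Fixed in 4% paraformaldehyde, permeabilized with 0.5% Triton X-100 for 15 min, goat serum blocked. Anti-tubulin antibody 2 h at 4 °C, then fluorescent secondary antibody and DAPI nuclear counterstain. Imaged by confocal microscopy.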
# [2] = Metabolic stability in human liver microsomes assessed as half life in presence of NADPH at 0.5 uM measured after 4 hrs by LC/MS method; type: ADME, Microsome
# [3] = tested on: B16-F0; assay: Inhibition of tubulin polymerization in mouse B16-F0 cells at 160 nM measured after 6 hrs by DAPI staining based immunofluorescent assay relative to control; type: cell-based; details: dose 40.0 nM, in the assay text read “at 40 nM” for “at 160 nM”; method in brief: as §1
# [4] = tested on: MCF7; assay: Inhibition of cell migration in human MCF7 cells measured after 24 hrs by phase contrast microscopy based wound healing assay relative to control; type: functional; details: dose 10-40 nM
# Method in brief: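 Confluent MCF-7 monolayers, grown 24 h, scratched with a pipette tip and washed with PBS. Medium with 0, 10, 20 or 40 nM compound added. Wounds photographed by phase contrast at 0 and 24 h; migration distance measured manually.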
# [5] = Metabolic stability in mouse liver microsomes assessed as half life in presence of NADPH at 0.5 uM measured after 4 hrs by LC/MS method; type: ADME, Microsome
# [6] = tested on: MCF7; assay: Induction of cell cycle arrest in human MCF7 cells assessed as accumulation of cells at G2/M phase measured after 48 hrs by FACS Calibur flow cytometry in relative to control; type: functional, cell-based
# Method in brief: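 MCF-7 cells plated for 24 h, then exposed to compound (5 or 10 nM; DMSO control) for 48 h. Fixed in 70% ethanol at 4 °C for 12 h, then RNase A and propidium iodide staining for 30 min. DNA content measured by flow cytometry.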
# [7] = tested on: B16-F0; assay: Antitumour activity against mouse B16-F0 cells transplanted in C57/BL mouse assessed as decrease in tumour volume at 10 mg/kg, ip measured after 16 days in relative to control; type: functional; parameters: scale not given: the % may be the effect or the level left; details: time 16 day
# [8] = Toxicity in C57/BL mouse […] with mouse B16-F0 cells assessed as kidney histology at 10 to 20 mg/kg, ip measured after 16 days by H and E staining method in relative to control; type: organism-based; details: in vivo, 384 h, dose 10-20 mg/kg, time 16 day
# [9] = tested on: B16-F0; assay: Antitumour activity against mouse B16-F0 cells transplanted in C57/BL mouse assessed as decrease in tumour volume at 20 mg/kg, ip measured after 16 days in relative to control; type: functional; parameters: scale not given: the % may be the effect or the level left; details: time 16 day
# [10] = Binding affinity to pig brain tubulin at 30 degree C without preincubation; type: tissue-based, Sus scrofa
# Method in brief: (§2)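 Porcine brain tubulin purified by three assembly/disassembly cycles and phosphocellulose chromatography. Mixed with graded compound concentrations in PEM (100 mM PIPES, 1 mM EGTA, 1 mM MgCl2) with 1 mM GTP and 5% glycerol. Polymerization followed at 37 °C by light scattering at 340 nm; variants ran at 30 °C, or with 5 min preincubation before GTP addition. IC50 reported.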
# [11] = tested on: HCT-116; assay: Antiproliferative activity against human HCT-116 cells assessed as inhibition of cell proliferation measured after 48 hrs by CCK-8 assay; type: functional, cell-based; details: HCT-116, 48 h
# Method in brief: (§3)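 RPMI-1640 with 10% FBS, 37 °C, 5% CO2. Cells seeded at 1-3 × 10^4/well and exposed to 0.00098–64 μM (nine 4-fold steps) or 0.1% DMSO vehicle for 48 h. CCK-8 then added for 4 h; absorbance read at 450 nm. IC50 taken from dose–response curves; mean ± SD of three independent experiments.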
# [12] = Toxicity in C57/BL mouse […] with mouse B16-F0 cells assessed as liver histology at 10 to 20 mg/kg, ip measured after 16 days by H and E staining method in relative to control; type: organism-based; details: in vivo, 384 h, dose 10-20 mg/kg, time 16 day
# [13] = Binding affinity to pig brain tubulin at 37 degree C preincubated for 5 mins; type: tissue-based, Sus scrofa; method in brief: as §2
# [14] = Toxicity in C57/BL mouse […] with mouse B16-F0 cells assessed as body weight loss at 10 to 20 mg/kg, ip measured after 16 days in relative to control; type: organism-based; details: in vivo, 384 h, dose 10-20 mg/kg, time 16 day
# [15] = Binding affinity to pig brain tubulin at 37 degree C without preincubation; type: tissue-based, Sus scrofa; method in brief: as §2
# [16] = tested on: B16-F0; assay: Antiproliferative activity against mouse B16-F0 cells assessed as inhibition of cell proliferation measured after 48 hrs by CCK-8 assay; type: functional, cell-based; details: B16F0, 48 h; method in brief: as §3
# [17] = Inhibition of pig brain tubulin polymerization measured by light scattering based spectrophotometer method; type: tissue-based, Sus scrofa; method in brief: as §2
# [18] = tested on: HeLa; assay: Antiproliferative activity against human HeLa cells assessed as inhibition of cell proliferation measured after 48 hrs by CCK-8 assay; type: functional, cell-based; method in brief: as §3
# [19] = tested on: MCF7; assay: Antiproliferative activity against human MCF7 cells assessed as inhibition of cell proliferation measured after 48 hrs by CCK-8 assay; type: functional, cell-based; details: MCF7, 48 h
# [20] = tested on: B16-F0; assay: Inhibition of tubulin polymerization in mouse B16-F0 cells at 40 nM measured after 6 hrs by DAPI staining based immunofluorescent assay relative to control; type: cell-based; method in brief: as §1
# [21] = tested on: B16-F0; assay: Antitumour activity against mouse B16-F0 cells transplanted in C57/BL mouse assessed as decrease in tumour weight at 10 mg/kg, ip measured after 16 days in relative to control; type: functional; parameters: scale not given: the % may be the effect or the level left; details: time 16 day
# [22] = tested on: B16-F0; assay: Antitumour activity against mouse B16-F0 cells transplanted in C57/BL mouse assessed as decrease in tumour weight at 20 mg/kg, ip measured after 16 days in relative to control; type: functional; parameters: scale not given: the % may be the effect or the level left; details: time 16 day
# [23] = tested on: A549; assay: Antiproliferative activity against human A549 cells assessed as inhibition of cell proliferation measured after 48 hrs by CCK-8 assay; type: functional, cell-based; details: A549, 48 h; method in brief: as §3
smiles,measurement,setting,value
COc1cc(-c2ccnc3cc(-c4ccc(C)cc4)nn23)cc(OC)c1OC,Activity,[1],Active
same,half-life at 0.5 µM,[2],2.08 h
same,inhibition,[3],Active
same,inhibition,[4],Active
same,half-life at 0.5 µM,[5],2 h
same,Activity,[6],Active
same,Activity,[7],40.1%
same,Activity,[8],Non-Toxic
same,Activity,[9],77.4%
same,IC50,[10],2100 nM
same,IC50,[11],48 nM
same,Activity,[12],Non-Toxic
same,IC50,[13],1600 nM
same,Activity,[14],Non-Toxic
same,IC50,[15],2100 nM
same,IC50,[16],21 nM
same,IC50,[17],2100 nM
same,IC50,[18],21 nM
same,IC50,[19],47 nM
same,inhibition,[20],Active
same,Activity,[21],38.6%
same,Activity,[22],74.5%
same,IC50,[23],3 nM
